Data set [1] is described as follows: Antiangiogenic activity in CD34-positive human EPC assessed as inhibition of tube formation on matrigel after 24 hrs by inverted phase-contrast microscopy. Type of data set: functional, cell-based. The essentials:
(§1)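 Human CD34+ EPCs (from PBMCs, MACS bead separation) maintained on 1% gelatin in MV2 medium with 20% FBS. Matrigel polymerized 30 min at 37 °C; 6 × 10^4 cells/well seeded in MV2 with 2% FBS plus compound, 24 h at 37 °C. Tube length measured in three random fields per well, expressed against DMSO control; IC50 derived from this.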

Data set [2] concerns RAW264.7. Briefly: Antiinflammatory activity in mouse RAW264.7 cells assessed as inhibition of LPS-stimulated nitric oxide production at 100 uM compound treated prior to LPS challenge by Griess assay. The data set is classed as functional. The essentials: (§2)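 RAW264.7 grown to confluence (24 h, DMEM 10% FBS), then serum-free DMEM 4 h for quiescence. Compounds added before LPS (200 ng/mL). Nitrite in medium read spectrophotometrically by Griess reaction. Percent inhibition calculated versus vehicle plus LPS; Emax is inhibition at 100 μM, IC50 the concentration giving 50% of Emax; n = 4−6.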

Data set [3] can be described thus: Cytotoxicity against mouse RAW264.7 cells assessed as cell viability by AlamarBlue assay. Type of data set: cell-based. The arrangement: concentration or dose not given beside the values. The settings on record: read-out: Activity. The essentials: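 RAW264.7 macrophages exposed to compounds at up to 100 μM under the NO-assay conditions; viability read by AlamarBlue.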
For orientation: The colour change of resazurin is a common sign of viable cells or microbes.

Data set [4] concerns RAW264.7. Description: Antiinflammatory activity in mouse RAW264.7 cells assessed as inhibition of LPS-stimulated nitric oxide production compound treated prior to LPS challenge by Griess assay. Type of data set: functional, cell-based. Summed up: as §2
(In general: Nitrite, measured by Griess reagent, commonly stands in for NO production.)

Data set [5] has as its system EPC. Description: Antiangiogenic activity in CD34-positive human EPC assessed as inhibition of tube formation on matrigel at 10 uM after 24 hrs by inverted phase-contrast microscopy. The data set is classed as functional, cell-based. Summed up:
as §1

Data set [6] in a line: Cytotoxicity against CD34-positive human EPC at 20 uM after 24 hrs by LDH release assay. The data set is classed as cell-based. Summed up:
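EPCs seeded at 5 × 10^3 cells/well, treated 24 h in MV2 medium with 2% FBS containing compound at 20 μM. LDH release taken as medium LDH activity relative to cell-lysate LDH activity. Mean ± SEM of three independent experiments.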
Background: LDH leaks from cells whose membrane has failed.

pIC50: −log10 of the molar value. Calls of active or inactive are those of the source. The rule behind the calls is not given here.

As usually defined, the pIC50 is the IC50 on a negative log10 scale, so that one unit is a factor of ten. For orientation: Emax means the size of the effect at its maximum, as opposed to the concentration needed. On to `CO[C@H]1[C@@H](OC(=O)/C=C/[C@@H](O)[C@H](C)O)CC[C@@]2(CO2)[C@@H]1[C@@]1(C)O[C@H]1CC=C(C)C`, for which the pIC50 in data set [1] was 4.74; in data set [4], 4.69. In data set [2], the maximal response (Emax) at 100 µM came out at 100%. For the same compound, the viability in data set [3] turned out to be 97.6%.
For `CC/C=C\[C@H](O)[C@H](O)C1=C(C)C(=O)[C@]2(O1)C(=O)N[C@@](OC)(C(=O)c1ccccc1)[C@H]2O` the same measures were under 4.70, 4.20, 67.2% and 99.3%.
Regarding `CO[C@H]1[C@@H](OC(=O)/C=C/[C@H]2O[C@H]2C)CC[C@@]2(CO2)[C@@H]1[C@]1(C)O[C@H]1CC=C(C)C`, the inhibition entry in data set [5] is “Active”. The pIC50 in data set [1] was 4.75; in data set [4], 5.06. Moreover, the maximal response (Emax) at 100 µM in data set [2] is 100%. For the same compound, the viability in data set [3] was found to be 98.7%. In addition, the Activity entry in data set [6] was “Non-Toxic”.
For `CNC(=O)c1cc(Oc2ccc(NC(=O)Nc3ccc(Cl)c(C(F)(F)F)c3)cc2)ccn1` [SORAFENIB], in data set [1], the negative-log IC50 (pIC50) was 5.44.
Take `N=C(N)NN` [PIMAGEDINE]: the Emax at 100 µM in data set [2] came to 83.7%. The viability in data set [3] stood at 99.2%. In data set [4], the pIC50 is 4.61.
As for `CO[C@H]1[C@@H](OC(=O)/C=C/[C@H]2O[C@H]2C)CC[C@@](O)(CCl)[C@@H]1[C@]1(C)O[C@H]1CC=C(C)C`, the pIC50 is under 4.70 in data set [1] and 4.87 in data set [4]. Moreover, the maximal effect (Emax) at 100 µM in data set [2] is 100%. Further, in data set [3], the viability was found to be 101%. Moreover, the Activity result in data set [6] is given as “Non-Toxic”.
As for `CO[C@H]1[C@@H](OC(=O)/C=C/[C@@H](O)[C@H](C)O)CC[C@@](O)(CCl)[C@@H]1[C@]1(C)O[C@H]1CC=C(C)C`, in data set [5], the inhibition entry was “Active”. In addition, the results for the pIC50 in data set [1] and in data set [4] were 5.09 and 4.71, respectively. Further, in data set [2], the maximal effect (Emax) at 100 µM was found to be 87.9%. The viability in data set [3] was 99.2%. Moreover, the Activity result in data set [6] was “Non-Toxic”.
On to `CC/C=C\[C@H](O)[C@H](O)C1=C(C)C(=O)[C@]2(O1)C(=O)N[C@@](OC)(C(=O)c1ccccc1)[C@@H]2O` [PSEUROTIN A], for which the figures for the negative logarithm of the IC50 (pIC50) in data set [1] and in data set [4] were under 4.70 and under 4.00, respectively. Besides, the Emax at 100 µM in data set [2] was 38.8%. For the same compound, the viability in data set [3] was found to be 103%.
`N=C(NCCC[C@H](N)C(=O)O)N[N+](=O)[O-]` [NITROARGININE]: the Emax at 100 µM in data set [2] came out at 42.1%. Besides, in data set [3], the viability came to 102%. The negative logarithm of the IC50 (pIC50) in data set [4] is 3.84.
For `C=C1CC[C@H](OC(=O)/C=C/[C@@H](O)[C@H](C)O)[C@H](OC)[C@H]1[C@@]1(C)O[C@H]1CC=C(C)C`, the inhibition result in data set [5] is “Active”. The negative-log IC50 (pIC50) is 4.72 in data set [1] and 4.45 in data set [4]. Also, in data set [2], the maximal effect (Emax) at 100 µM was 80.8%. For the same compound, in data set [3], the viability is 93%. Further, the Activity result in data set [6] was “Non-Toxic”.
On to `CC/C(O)=C/C=C(\O)C1=C(C)C(=O)[C@@]2(O1)C(=O)N[C@](OC)(C(=O)c1ccccc1)[C@H]2O`, for which the inhibition result in data set [5] is “Active”. Moreover, the pIC50 in data set [1] was 4.78; in data set [4] it was 4.24. The maximum response (Emax) at 100 µM in data set [2] is 63.1%. Also, in data set [3], the viability turned out to be 97.6%. Moreover, the Activity entry in data set [6] is recorded as “Non-Toxic”.
On to `CC/C=C\[C@H](O)[C@H](O)C1=C(C)C(=O)[C@]2(O1)C(=O)N[C@](OC)(C(=O)c1ccccc1)[C@H]2O`, for which the pIC50 was under 4.70 in data set [1] and 4.39 in data set [4]. Further, the Emax at 100 µM in data set [2] was 78.2%. In addition, the viability in data set [3] worked out at 100%.
Consider `CO[C@H]1[C@@H](OC(=O)/C=C/[C@H]2O[C@@H]2C)CC[C@@]2(O)CO[C@@](C)(C(O)CC=C(C)C)[C@H]12` (stereo partly drawn), for which the inhibition result in data set [5] was “Active”. Besides, the results for the pIC50 in data set [1] and in data set [4] were 4.79 and 4.64, respectively. In addition, the maximum response (Emax) at 100 µM in data set [2] turned out to be 93.4%. The viability in data set [3] stood at 92.2%. For the same compound, the Activity result in data set [6] is “Non-Toxic”.
